For one data set, the system named is Pseudomonas aeruginosa. Description: Antibacterial activity against Pseudomonas aeruginosa ATCC 27853 assessed as bacterial growth inhibition incubated for 18 to 24 hrs by broth microdilution method. The data set is classed as functional. The following applies: time 18-24 hrs. A digest of the protocol:
(§1)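 CLSI broth microdilution. Overnight starter cultures (single colony, MHBII, 37 °C, shaking 18–24 h) were diluted by OD600 to 10^6 CFU/mL in MHBII. Two-fold dilutions from […] were made from 10 mg/mL DMSO stocks, then incubated 37 °C for 18-24 h. The MIC was the lowest concentration with no visible growth. Three independent runs, duplicate samples.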
(Dilution methods test growth across graded concentrations, often in twofold steps.)

Data set [1] is described as follows: Selectivity ratio of CC50 for African green monkey Vero cells to MIC against Staphylococcus aureus ATCC 29213. It is filed as toxicity, cell-based.
Data set [2] relates to Staphylococcus aureus. Description: Antibacterial activity against Staphylococcus aureus ATCC 29213 assessed as bacterial growth inhibition incubated for 18 to 24 hrs by broth microdilution method. The data set is classed as functional. Particulars: time 18-24 hrs. In short, it runs like this: as §1
The subject of the next data set is Escherichia coli. The data set can be described thus: Antibacterial activity against Escherichia coli ATCC 25922 assessed as bacterial growth inhibition incubated for 18 to 24 hrs by broth microdilution method. It is filed as functional. The following applies: time 18-24 hrs. In short, it runs like this:
as §1

In the next data set the test system is Acinetobacter baumannii. Description: Antibacterial activity against Acinetobacter baumannii BAA-1605 assessed as bacterial growth inhibition incubated for 18 to 24 hrs by broth microdilution method. It is filed as functional. The following applies: time 18-24 hrs. A digest of the protocol:
as §1

Another data set has as its system Klebsiella pneumoniae. The data set can be described thus: Antibacterial activity against Klebsiella pneumoniae BAA 1705 assessed as bacterial growth inhibition incubated for 18 to 24 hrs by broth microdilution method. Particulars: time 18-24 hrs. It is filed as functional. In short, it runs like this:
as §1

For data set [3], the system named is Staphylococcus aureus. Description: Synergistic antibacterial activity against Staphylococcus aureus ATCC 29213 assessed as bacterial growth inhibition incubated for 24 hrs in presence of (S)-8''-Bromo-1-ethyl-1'-methyl-2,12''-dioxo-12''H-dispiro[indoline-3,4'-pyrrolidine-2',6''-indolo[2,1-b]quinazoline]-3',3'-dicarbonitrile by checkerboard assay. It is filed as functional. A digest of the protocol: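 Checkerboard in 96-well plates: two-fold serial dilutions, one agent along abscissa, partner antibiotic along ordinate. Wells received ~10⁵ CFU/mL S. aureus ATCC 29213 in MHBII. Incubation 37 °C, 24 h. ΣFIC = FIC A + FIC B, each FIC being combination MIC divided by MIC alone.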

Data set [4] has as its system Staphylococcus aureus. Description: Antibacterial activity against vancomycin resistant Staphylococcus aureus […] 4 assessed as bacterial growth inhibition incubated for 18 to 24 hrs by broth microdilution method. It is filed as functional. Particulars: time 18-24 hrs. A digest of the protocol:
(§2)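 CLSI broth microdilution in MHBII; overnight starter cultures (single MHA colony, 37 °C, shaking) adjusted by OD600 to 10^6 CFU/mL. Compounds from DMSO stocks (10 mg/mL), two-fold series 64–0.5 mg/L. Incubation 37 °C, 18-24 h. MIC = lowest concentration with no visible growth. Three independent determinations, each in duplicate.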

Data set [5] has as its system Staphylococcus aureus. The data set can be described thus: Antibacterial activity against vancomycin resistant Staphylococcus aureus […] 12 assessed as bacterial growth inhibition incubated for 18 to 24 hrs by broth microdilution method. It is filed as functional. The following applies: time 18-24 hrs. A digest of the protocol:
as §2

Data set [6] has as its system Staphylococcus aureus. Description: Bactericidal activity against Staphylococcus aureus ATCC 29213 assessed as reduction in bacterial load at 10 times of MIC incubated for 24 hrs by time kill analysis. It is filed as functional. Also noted: scale not given: the % may be the effect or the level left. In short, it runs like this: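 Time-kill assay. ~10^6 CFU/mL in MHBII was exposed to 1X and 10X MIC, 37 °C with shaking for 24 h. Samples were taken at 0, 1, 6 and 24 h, serially diluted in PBS, plated on MHA and incubated 37 °C 18–20 h. Colonies were counted as CFU/mL survivors. Three repeats in duplicate; mean plotted.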

Data set [7] concerns Staphylococcus aureus. Description: Antibacterial activity against methicillin resistant Staphylococcus aureus NRS 186 assessed as bacterial growth inhibition incubated for 18 to 24 hrs by broth microdilution method. The data set is classed as functional. The following applies: time 18-24 hrs. In short, it runs like this: as §2
The subject of data set [8] is Staphylococcus aureus. Description: Antibacterial activity against methicillin resistant Staphylococcus aureus NRS 191 assessed as bacterial growth inhibition incubated for 18 to 24 hrs by broth microdilution method. The following applies: time 18-24 hrs. It is filed as functional. In short, it runs like this:
as §2

Data set [9] relates to Staphylococcus aureus. The data set can be described thus: Antibacterial activity against methicillin sensitive Staphylococcus aureus ATCC 29213 assessed as bacterial growth inhibition incubated for 18 to 24 hrs by broth microdilution method. The data set is classed as functional. The following applies: time 18-24 hrs. A digest of the protocol:
as §2

In data set [10] the test system is Staphylococcus aureus. The data set can be described thus: Antibacterial activity against methicillin resistant Staphylococcus aureus NRS 192 assessed as bacterial growth inhibition incubated for 18 to 24 hrs by broth microdilution method. It is filed as functional. Particulars: time 18-24 hrs. In short, it runs like this:
as §2

Data set [11] has as its system Staphylococcus aureus. Description: Antibacterial activity against methicillin resistant Staphylococcus aureus NRS 129 assessed as bacterial growth inhibition incubated for 18 to 24 hrs by broth microdilution method. The data set is classed as functional. The following applies: time 18-24 hrs. A digest of the protocol: as §2
The test system of data set [12] is Staphylococcus aureus. Description: Antibacterial activity against methicillin resistant Staphylococcus aureus NRS 193 assessed as bacterial growth inhibition incubated for 18 to 24 hrs by broth microdilution method. The data set is classed as functional. Particulars: time 18-24 hrs. In short, it runs like this:
as §2

Data set [13] concerns Staphylococcus aureus. The data set can be described thus: Antibacterial activity against methicillin resistant Staphylococcus aureus NRS 198 assessed as bacterial growth inhibition incubated for 18 to 24 hrs by broth microdilution method. The data set is classed as functional. The following applies: time 18-24 hrs. A digest of the protocol: as §2
Data set [14] concerns Staphylococcus aureus. The data set can be described thus: Antibacterial activity against methicillin resistant Staphylococcus aureus NRS 194 assessed as bacterial growth inhibition incubated for 18 to 24 hrs by broth microdilution method. It is filed as functional. The following applies: time 18-24 hrs. A digest of the protocol:
as §2

Data set [15] concerns Staphylococcus aureus. The data set can be described thus: Antibacterial activity against methicillin resistant Staphylococcus aureus NRS 119 assessed as bacterial growth inhibition incubated for 18 to 24 hrs by broth microdilution method. It is filed as functional. The following applies: time 18-24 hrs. In short, it runs like this:
as §2

[16] abbreviates: Staphylococcus aureus, ATCC 29213, read-out: MIC.

Values after ≈ are worked out from the molar mass of the structure shown.

For `CCN1C(=O)[C@]2(c3ccccc31)C(C(=O)NCC(=O)O)NC1(c3cc(Cl)ccc3-n3c1nc1ccccc1c3=O)C2(C#N)C#N` (stereo partly specified), the minimal inhibitory concentration (MIC) in the data set on Pseudomonas aeruginosa was over 64 µg/mL; in the data set with Staphylococcus aureus [2] (setting [16]), 1 µg/mL (≈ 1.61 µM); in the data set on Escherichia coli it was over 64 µg/mL; in the data set with Acinetobacter baumannii it was over 64 µg/mL; in the data set with Klebsiella pneumoniae, over 64 µg/mL. Besides, the selectivity ratio in data set [1] stood at 10.

Consider `CO[C@H]1/C=C/O[C@@]2(C)Oc3c(C)c(O)c4c(O)c(c(/C=N/N5CCN(C)CC5)c(O)c4c3C2=O)NC(=O)/C(C)=C\C=C\[C@H](C)[C@H](O)[C@@H](C)[C@@H](O)[C@@H](C)[C@H](OC(C)=O)[C@@H]1C` [RIFAMPIN], for which the MIC is 0.008 µg/mL (≈ 0.00972 µM) with Staphylococcus aureus [2] (setting [16]) and 0.008 µg/mL with Staphylococcus aureus [3].

Regarding `CN[C@H](CC(C)C)C(=O)N[C@H]1C(=O)N[C@@H](CC(N)=O)C(=O)N[C@H]2C(=O)N[C@H]3C(=O)N[C@H](C(=O)N[C@H](C(=O)O)c4cc(O)cc(O)c4-c4cc3ccc4O)[C@H](O)c3ccc(c(Cl)c3)Oc3cc2cc(c3O[C@@H]2O[C@H](CO)[C@@H](O)[C@H](O)[C@H]2O[C@H]2C[C@](C)(N)[C@H](O)[C@H](C)O2)Oc2ccc(cc2Cl)[C@H]1O` [VANCOMYCIN], the minimal inhibitory concentration (MIC) with Staphylococcus aureus [4] and in the data set with Staphylococcus aureus [5] was over 64 µg/mL in each case. Moreover, the Activity in the data set on Staphylococcus aureus [6] was determined as 100%.

`CCN1C(=O)[C@@]2(CN(C)C3(c4ccccc4-n4c3nc3ccccc3c4=O)C2(C#N)C#N)c2ccccc21` (stereo partly specified): the MIC in the data set with Pseudomonas aeruginosa was over 64 µg/mL; in the data set on Staphylococcus aureus [2] (setting [16]), 1 µg/mL (≈ 2.01 µM); in the data set on Escherichia coli, over 64 µg/mL; with Acinetobacter baumannii, over 64 µg/mL; in the data set on Klebsiella pneumoniae it was over 64 µg/mL.

In the case of `CCN1C(=O)[C@@]2(CN(C)C3(c4cc(I)ccc4-n4c3nc3ccc(Cl)cc3c4=O)C2(C#N)C#N)c2ccccc21` (stereo partly specified), the minimum inhibitory concentration (MIC) with Pseudomonas aeruginosa is over 64 µg/mL; in the data set with Staphylococcus aureus [2] (setting [16]), 1 µg/mL (≈ 1.52 µM); in the data set on Escherichia coli it was over 64 µg/mL; in the data set on Acinetobacter baumannii, over 64 µg/mL; in the data set on Klebsiella pneumoniae it was over 64 µg/mL.

On to `C[C@@H](O)[C@H]1C(=O)N2C(C(=O)O)=C(S[C@@H]3CN[C@H](C(=O)N(C)C)C3)[C@H](C)[C@H]12` [MEROPENEM], for which the MIC in the data set on Staphylococcus aureus [7] is 8 µg/mL (≈ 20.9 µM); in the data set with Staphylococcus aureus [8] it was 64 µg/mL (≈ 167 µM); in the data set with Staphylococcus aureus [4] it was 64 µg/mL (≈ 167 µM); with Staphylococcus aureus [9], 0.125 µg/mL (≈ 0.326 µM); in the data set on Staphylococcus aureus [10], 8 µg/mL (≈ 20.9 µM); in the data set with Staphylococcus aureus [2] (setting [16]) it was 0.063 µg/mL (≈ 0.164 µM). For the same compound, the MIC in the data set on Staphylococcus aureus [11] came to 4 µg/mL (≈ 10.4 µM); in the data set on Staphylococcus aureus [5], 8 µg/mL (≈ 20.9 µM); with Staphylococcus aureus [12], 64 µg/mL (≈ 167 µM); with Staphylococcus aureus [13] it was 64 µg/mL (≈ 167 µM); with Staphylococcus aureus [14], 1 µg/mL (≈ 2.61 µM); in the data set with Staphylococcus aureus [3] it was 0.63 µg/mL. Moreover, the MIC in the data set with Staphylococcus aureus [15] stood at 64 µg/mL (≈ 167 µM).

As to GENTAMICIN, the MIC in the data set with Staphylococcus aureus [2] and with Staphylococcus aureus [3] was 0.25 µg/mL in each case.

For `CN1C(=O)[C@@]2(CN(C)C3(c4ccccc4-n4c3nc3ccccc3c4=O)C2(C#N)C#N)c2ccccc21` (stereo partly specified), the minimal inhibitory concentration (MIC) in the data set with Pseudomonas aeruginosa is over 64 µg/mL; in the data set with Staphylococcus aureus [2] (setting [16]), 8 µg/mL (≈ 16.5 µM); in the data set on Escherichia coli, over 64 µg/mL; in the data set on Acinetobacter baumannii, over 64 µg/mL; in the data set on Klebsiella pneumoniae it was over 64 µg/mL.

For the compound `CCN1C(=O)[C@]2(c3ccccc31)C1CCCN1C1(c3ccccc3-n3c1nc1ccccc1c3=O)C2(C#N)C#N` (stereo partly specified), the minimal inhibitory concentration (MIC) in the data set on Pseudomonas aeruginosa is over 64 µg/mL; in the data set with Staphylococcus aureus [2] (setting [16]) it was 0.25 µg/mL (≈ 0.477 µM); with Escherichia coli, over 64 µg/mL; in the data set on Acinetobacter baumannii, over 64 µg/mL; with Klebsiella pneumoniae, over 64 µg/mL.

As a reminder, the MIC is the least concentration at which growth counts as inhibited.

These data come from ChEMBL document CHEMBL5329147, “Synthesis of tryptanthrin appended dispiropyrrolidine oxindoles and their antibacterial evaluation” (RSC Med Chem, 2023).
